Drawing on ChEMBL document CHEMBL1131127, “Syntheses of trans-5-oxo-hexahydro-pyrrolo[3,2-b]pyrroles and trans-5-oxo-hexahydro-furo[3,2-b]pyrroles (pyrrolidine trans-lactams and trans-lactones): new pharmacophores for elastase inhibition” (J Med Chem, 1998), this text covers IC50 for seven molecules.

Experiment [1] deals with T1, Chymotrypsinogen A (Bos taurus, UniProt P00766). The experiment can be described thus: The compound was tested for inhibition of Chymotrypsinogen with a pre-incubation time of 15 min.
Experiment [2] has as its target T2, Prothrombin (Homo sapiens, UniProt P00734). The experiment can be described thus: The compound was tested for inhibition of thrombin with a pre-incubation time of 15 min.
Experiment [3] concerns the target T3, Neutrophil elastase (Homo sapiens, UniProt P08246).
T3 sequence (P08246 whole entry): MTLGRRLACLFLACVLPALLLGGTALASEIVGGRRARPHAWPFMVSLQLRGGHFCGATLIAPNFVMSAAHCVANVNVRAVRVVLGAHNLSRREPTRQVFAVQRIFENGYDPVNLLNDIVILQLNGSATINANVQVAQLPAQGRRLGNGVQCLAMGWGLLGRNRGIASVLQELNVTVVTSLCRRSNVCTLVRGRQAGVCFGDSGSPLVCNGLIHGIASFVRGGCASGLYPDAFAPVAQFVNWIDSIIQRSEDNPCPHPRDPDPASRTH
The experiment can be described thus: The compound was tested for inhibition of human neutrophil elastase enzyme with a pre-incubation time of 0 min. The method in brief: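 HNE IC50: compound preincubated at 30 °C with substrate MeO-Succ-Ala-Ala-Pro-Val-p-nitroanilide, reaction started by adding HNE (0 min enzyme preincubation); p-nitroanilide release followed spectrophotometrically. Errors as standard deviations.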

Experiment [4] concerns the target T3, Neutrophil elastase. The experiment can be described thus: The compound was tested for inhibition of human neutrophil elastase enzyme with a pre-incubation time of 40 min. Put shortly:
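Compound preincubated with HNE for 40 min, then reaction started with MeO-Succ-Ala-Ala-Pro-Val-p-nitroanilide; p-nitroanilide release monitored spectrophotometrically to give IC50. Errors quoted as standard deviations.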

Experiment [5] has as its target T2, Prothrombin. The experiment can be described thus: The compound was tested for inhibition of thrombin with a pre-incubation time of 15 min.
The target of experiment [6] is T2, Prothrombin. Description: The compound was tested for inhibition of thrombin with a preincubation time of 15 min.
Experiment [7] deals with T1, Chymotrypsinogen A. The experiment can be described thus: The compound was tested for inhibition of Chymotrypsinogen with a pre-incubation time of 15 min.
The target of another experiment is T4, Cathepsin G (Homo sapiens, UniProt P08311).
T4 sequence (P08311 whole entry): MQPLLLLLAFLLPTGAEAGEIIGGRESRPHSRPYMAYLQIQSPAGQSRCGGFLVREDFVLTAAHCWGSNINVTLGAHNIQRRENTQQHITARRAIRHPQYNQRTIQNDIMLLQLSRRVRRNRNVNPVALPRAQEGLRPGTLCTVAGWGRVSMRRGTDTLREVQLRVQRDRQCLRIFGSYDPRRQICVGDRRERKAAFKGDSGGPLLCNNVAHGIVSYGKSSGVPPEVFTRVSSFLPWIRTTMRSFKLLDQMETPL
The experiment can be described thus: The compound was tested for inhibition of cathepsin G with a pre-incubation time of 15 min.

For experiment [8], the target named is T3, Neutrophil elastase. The experiment can be described thus: The compound was tested for inhibition of human neutrophil elastase enzyme with a pre-incubation time of 15 min. Put shortly:
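IC50 against HNE determined after a 15-min preincubation of compound with enzyme; substrate MeO-Succ-Ala-Ala-Pro-Val-p-nitroanilide, p-nitroanilide release read spectrophotometrically.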

In general, IC50 refers to the concentration that inhibits the measured activity by half. A low value points to greater potency in that assay.

Take `C=CC[C@H]1C(=O)O[C@H]2CCN(C(=O)OCc3ccccc3)C21` (stereo partly drawn): the IC50 at Chymotrypsinogen A [1] was found to be 15.9 µM; at Prothrombin [2], 49 µM; at Neutrophil elastase [3], 0.336 µM; at Neutrophil elastase [4], 0.047 µM.
Consider `C=CC[C@H]1C(=O)N(S(=O)(=O)c2cccc3ccccc23)[C@H]2CCN(C(=O)OCc3ccccc3)C12` (stereo partly drawn), for which the IC50 was 11.5 µM against Chymotrypsinogen A [1], more than 100 µM on Neutrophil elastase [3], 0.088 µM at Neutrophil elastase [4] and more than 100 µM at Prothrombin [5].
Take `CCC[C@@H](NC(=O)N1C(=O)C(CC)(CC)[C@@H]1Oc1ccc(C(=O)N2CCN(C)CC2)cc1)c1ccc2c(c1)OCO2`: the IC50 against Chymotrypsinogen A [1] came to 0.98 µM; at Neutrophil elastase [3] it was 0.023 µM; against Neutrophil elastase [4], 0.036 µM; on Prothrombin [6] it was 78.8 µM.
For the molecule `C=CC[C@H]1C(=O)N(S(C)(=O)=O)[C@H]2CCN(C(=O)OCc3ccccc3)[C@H]12`, the IC50 stood at 40.6 µM on Chymotrypsinogen A [1], 0.37 µM at Neutrophil elastase [3], 0.056 µM against Neutrophil elastase [4] and 53.2 µM at Prothrombin [5].
With `C=CC[C@@H]1C(=O)O[C@H]2CCN(C(=O)OCc3ccccc3)C21` (stereo partly drawn), the IC50 against Chymotrypsinogen A [1] came to 4.86 µM; at Prothrombin [2] it was 44.6 µM; against Neutrophil elastase [3], 12.8 µM; on Neutrophil elastase [4], 0.074 µM.
In the case of `C=CC[C@H]1C(=O)N[C@H]2CCN(C(=O)OCc3ccccc3)[C@@H]21`, the IC50 was more than 100 µM against Chymotrypsinogen A [7], more than 500 µM against Neutrophil elastase [3], more than 500 µM on Neutrophil elastase [4] and more than 100 µM against Prothrombin [5].
With `C=CC[C@H]1C(=O)O[C@H]2CCN(C(=O)OCC)C21` (stereo partly drawn), the IC50 was 3.6 µM at Cathepsin G, 0.069 µM against Neutrophil elastase [8], 4 µM against Chymotrypsinogen A [1] and more than 200 µM against Prothrombin [5].
